Experimental data: ChEMBL document CHEMBL1135582, “Synthesis and structure-activity relationships of amide and hydrazide analogues of the cannabinoid CB(1) receptor antagonist N-(piperidinyl)- 5-(4-chlorophenyl)-1-(2,4-dichlorophenyl)-4-methyl-1H-pyrazole-3-carboxamide (SR141716)” (J Med Chem, 2002)
pEC50, pKi: −log10 of the molar value.

How the values were obtained:
Rattus norvegicus [1] = organism: Rattus norvegicus; assay: The effective concentration using [35S]GTP-gamma-S binding assay in rat membranes; assay type: functional
Rattus norvegicus [2] = organism: Rattus norvegicus; assay: Maximum concentration based on [35S]GTP-gamma-S binding assay in rat membranes; assay type: functional
[3] = Selectivity measured as CB2/CB1
[4] = molecular target: T1, Cannabinoid receptor (Mus musculus) (UniProt P47746+P47936); assay: Dissociation Constant in Mouse isolated vas deferens at 316 nM of compound using cannabinoid receptor agonist WIN-55 212-2; assay type: functional, tissue-based
T1 sequence (P47746 whole entry, looked up): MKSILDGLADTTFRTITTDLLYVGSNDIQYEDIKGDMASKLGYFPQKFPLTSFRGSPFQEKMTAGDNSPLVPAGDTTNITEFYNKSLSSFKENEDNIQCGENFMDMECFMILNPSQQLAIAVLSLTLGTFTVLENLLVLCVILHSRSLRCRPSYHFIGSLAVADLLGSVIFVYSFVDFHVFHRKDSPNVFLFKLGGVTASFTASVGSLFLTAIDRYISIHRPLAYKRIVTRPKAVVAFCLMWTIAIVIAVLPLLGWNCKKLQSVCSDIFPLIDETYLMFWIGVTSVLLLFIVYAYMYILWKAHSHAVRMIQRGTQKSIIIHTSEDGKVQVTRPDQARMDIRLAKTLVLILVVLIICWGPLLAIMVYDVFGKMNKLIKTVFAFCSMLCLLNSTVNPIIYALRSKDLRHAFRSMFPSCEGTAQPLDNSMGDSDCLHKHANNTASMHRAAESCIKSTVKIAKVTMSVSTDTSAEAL
T1 sequence (P47936 whole entry, looked up): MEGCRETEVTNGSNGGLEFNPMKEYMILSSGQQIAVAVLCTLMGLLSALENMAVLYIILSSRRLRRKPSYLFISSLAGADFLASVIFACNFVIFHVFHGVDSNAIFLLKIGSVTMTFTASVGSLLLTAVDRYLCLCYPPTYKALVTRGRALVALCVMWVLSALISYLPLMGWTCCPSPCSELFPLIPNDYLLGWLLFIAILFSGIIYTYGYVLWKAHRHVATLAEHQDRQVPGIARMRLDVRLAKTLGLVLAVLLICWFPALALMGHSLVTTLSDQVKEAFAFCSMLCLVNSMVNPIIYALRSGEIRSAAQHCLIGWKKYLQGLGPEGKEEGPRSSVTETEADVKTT
In short: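 Vasa deferentia from MF1 mice (26–44 g) were electrically stimulated in an organ bath until twitches were stable. Percent twitch inhibition was measured. KB came from a single concentration ratio via (x−1)=B/KB, with ratios from (2+2) parallel line assays. Results are means with 95% confidence limits.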

[5] = molecular target: T1, Cannabinoid receptor (Mus musculus); assay: Dissociation Constant in Mouse isolated vas deferens at 31.6 nM of compound using cannabinoid receptor agonist WIN-55 212-2
Cannabinoid receptor 1 [6] = molecular target: T2, Cannabinoid receptor 1 (Rattus norvegicus, UniProt P20272); assay: Binding affinity in a competition assay by displacement of [3H]CP-55940 from Cannabinoid receptor 1 in rat whole brain membrane preparation; assay type: cell membranes
T2 sequence (P20272 whole entry): as the sequence (P47746 whole entry, looked up) above, with D95E counted along it

Cannabinoid receptor 1 [7] = molecular target: T2, Cannabinoid receptor 1; assay: Binding affinity in a competition assay by displacement of [3H]- SR-141716 from Cannabinoid receptor 1 in rat whole brain membrane preparation; assay type: cell membranes
Cannabinoid receptor 2 = Cannabinoid receptor 2 (Homo sapiens, UniProt P34972); assay: Binding affinity at cannabinoid receptor 2 in a competition assay with [3H]CP-55940 as radioligand
Cannabinoid receptor 2, sequence (P34972 whole entry): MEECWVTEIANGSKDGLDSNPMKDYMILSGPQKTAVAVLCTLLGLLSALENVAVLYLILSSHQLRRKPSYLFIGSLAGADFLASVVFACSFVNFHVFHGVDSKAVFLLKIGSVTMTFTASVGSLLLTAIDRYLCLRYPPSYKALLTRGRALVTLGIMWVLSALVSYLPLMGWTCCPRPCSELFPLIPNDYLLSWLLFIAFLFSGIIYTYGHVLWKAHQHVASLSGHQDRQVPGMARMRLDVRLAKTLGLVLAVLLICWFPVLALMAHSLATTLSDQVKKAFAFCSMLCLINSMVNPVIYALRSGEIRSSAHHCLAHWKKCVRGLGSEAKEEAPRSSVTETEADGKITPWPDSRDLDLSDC

[8] = molecular target: T1, Cannabinoid receptor (Mus musculus); assay: Dissociation Constant in Mouse isolated vas deferens at 316 nM of compound using cannabinoid receptor agonist WIN-55 212-2 (95% confidence limits); assay type: functional, tissue-based
In short: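 Vasa deferentia from albino MF1 mice (26–44 g) in organ bath, electrically stimulated until twitch amplitude stable. Antagonist (DMSO vehicle) added 30 min before cumulative agonist additions at 5 min intervals, stimulating final 2 min of each. Inhibition relative to pre-agonist twitch; KB from single concentration ratio, (x − 1) = B/KB, via (2 + 2) parallel line assay; 95% confidence limits; n = 5 or 6.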

Row | Compound | pEC50 (Rattus norvegicus [1]) | Emax (Rattus norvegicus [2]) | Selectivity [3] | further results
1 | CCNNC(=O)c1nn(-c2ccc(Cl)cc2Cl)c(-c2ccc(Cl)cc2)c1C | 3.31 | – | – | –
2 | Cc1c(C(=O)NC(C)C)nn(-c2ccc(Cl)cc2Cl)c1-c1ccc(Cl)cc1 | 4.80 | -46.4 | 59 | –
3 | CCCCNC(=O)c1nn(-c2ccc(Cl)cc2Cl)c(-c2ccc(Cl)cc2)c1C | 5.07 | -38.5 | 119 | –
4 | Cc1c(C(=O)NCCCCO)nn(-c2ccc(Cl)cc2Cl)c1-c1ccc(Cl)cc1 | 3.52 | -79.5 | – | –
5 | Cc1c(C(=O)NCCCO)nn(-c2ccc(Cl)cc2Cl)c1-c1ccc(Cl)cc1 | 3.62 | -83.3 | 8 | –
6 | Cc1c(C(=O)NCC(C)C)nn(-c2ccc(Cl)cc2Cl)c1-c1ccc(Cl)cc1 | 5.12 | -11 | 61 | Kb [4]: 0.0212 µM
7 | Cc1c(C(=O)NN)nn(-c2ccc(Cl)cc2Cl)c1-c1ccc(Cl)cc1 | 3.38 | -71.7 | 32 | –
8 | CCCCCCNC(=O)c1nn(-c2ccc(Cl)cc2Cl)c(-c2ccc(Cl)cc2)c1C | 4.53 | -13 | 378 | Kb [5]: 0.0154 µM
9 | Cc1c(C(=O)N[C@@H](C)CO)nn(-c2ccc(Cl)cc2Cl)c1-c1ccc(Cl)cc1 | 3.53 | -83.8 | 50 | pKi (Cannabinoid receptor 1 [6]): 6.93; pKi (Cannabinoid receptor 1 [7]): 6.91; pKi (Cannabinoid receptor 2): 5.23
10 | Cc1c(C(=O)NO)nn(-c2ccc(Cl)cc2Cl)c1-c1ccc(Cl)cc1 | – | – | 5 | –
11 | Cc1c(C(=O)NCCO)nn(-c2ccc(Cl)cc2Cl)c1-c1ccc(Cl)cc1 | 2.78 | -76.5 | 11 | –
12 | CCCNC(=O)c1nn(-c2ccc(Cl)cc2Cl)c(-c2ccc(Cl)cc2)c1C | 4.95 | -35.7 | 99 | –
13 | Cc1c(C(=O)NC2CCCCC2)nn(-c2ccc(Cl)cc2Cl)c1-c1ccc(Cl)cc1 | 4.59 | -22.1 | 93 | –
14 | Cc1c(C(=O)NN2CCOCC2)nn(-c2ccc(Cl)cc2Cl)c1-c1ccc(Cl)cc1 | 4.41 | -76.3 | 105 | Kb [8]: 0.0125 µM
15 | Cc1c(C(=O)N[C@H](C)CO)nn(-c2ccc(Cl)cc2Cl)c1-c1ccc(Cl)cc1 | 3.53 | -83 | 15 | pKi (Cannabinoid receptor 1 [6]): 6.93; pKi (Cannabinoid receptor 1 [7]): 7.00; pKi (Cannabinoid receptor 2): 5.75
16 | CNNC(=O)c1nn(-c2ccc(Cl)cc2Cl)c(-c2ccc(Cl)cc2)c1C | 1.92 | – | – | –
17 | CCCCCNC(=O)c1nn(-c2ccc(Cl)cc2Cl)c(-c2ccc(Cl)cc2)c1C | 5.28 | -7.4 | – | –
18 | CCNC(=O)c1nn(-c2ccc(Cl)cc2Cl)c(-c2ccc(Cl)cc2)c1C | 4.52 | -46.9 | 67 | –
